Measured values from ChEMBL document CHEMBL4311965, “Antimicrobial activity of amphipathic α,α-disubstituted β-amino amide derivatives against ESBL - CARBA producing multi-resistant bacteria; effect of halogenation, lipophilicity and cationic character” (Eur J Med Chem, 2019).
Converted amounts (≈) assume the structure as drawn.

Key:
[1] = test system: Escherichia coli; assay: Antibacterial activity against multidrug-resistant Escherichia coli 50639799 producing Verona integron encoded metallo beta-lactamse-29 cultured in MHB medium assessed as reduction in bacterial growth incubated for 24 hrs by microdilution susceptibility test; format: functional; settings: Escherichia coli, 50639799, 24 h
Outline: (§1)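 Broth microdilution per CLSI M07-A9 (modified). Working solutions made from concentrated DMSO stocks kept at r.t., diluted in double-distilled water, final DMSO <1%. Inoculum 1–1.2 x 10⁶ cells/mL in Mueller-Hinton broth, mixed 1:1 with compound. 37 °C, 24 h, four parallels. Read as OD₆₀₀. Where precipitation left residual OD, the point of major OD decrease was taken as the inhibitory concentration.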

[2] = test system: HepG2; assay: Cytotoxicity against human HepG2 cells assessed as reduction in cell viability incubated for 4 hrs by CellTiter 96 Aqueous One Solution Reagent based assay; settings: HepG2, 4 h
Outline: (§2)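 HepG2 and MRC-5 cells seeded at 35 000 and 15 000 cells/well respectively, then held overnight at 37 °C, 5% CO₂. Compounds in serum-free MEM Earle's applied for 4 h. MTS reagent (CellTiter 96 AQueous One) added for a further 1 h, absorbance read at 485 nm. Survival expressed relative to medium (negative) and Triton X-100 (positive) controls.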

[3] = test system: MRC5; assay: Cytotoxicity against human MRC5 cells assessed as reduction in cell viability incubated for 4 hrs by CellTiter 96 Aqueous One Solution Reagent based assay; settings: MRC5, 4 h; outline: as §2
[4] = test system: Klebsiella pneumoniae; assay: Antibacterial activity against multidrug-resistant Klebsiella pneumoniae K47-25 producing carbapenemase-2 cultured in MHB medium assessed as reduction in bacterial growth incubated for 24 hrs by microdilution susceptibility test; format: functional; settings: K47-25, 24 h; outline: as §1
[5] = Aqueous solubility of the compound in DMSO; format: physicochemical
[6] = test system: Enterococcus faecium; assay: Antibacterial activity against multidrug-resistant Enterococcus faecium 50901530 cultured in BHIB medium assessed as reduction in bacterial growth incubated for 24 hrs by microdilution susceptibility test; format: functional; settings: Enterococcus faecium, 50901530, 24 h
Outline: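 Enterococci grown in Brain Heart Infusion broth, otherwise broth microdilution per CLSI M07-A9 (modified). Concentrated DMSO stocks kept at r.t. and diluted in double-distilled water, final DMSO <1%. Inoculum 1–1.2 x 10⁶ cells/mL mixed 1:1 with compound. 37 °C, 24 h, four parallels. OD₆₀₀ read-out, lowest concentration with no growth.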

[7] = test system: Escherichia coli; assay: Antibacterial activity against multidrug-resistant Escherichia coli 50857972 producing imipenem-type carbapenemase-26 cultured in MHB medium assessed as reduction in bacterial growth incubated for 24 hrs by microdilution susceptibility test; format: functional; settings: Escherichia coli, 50857972, 24 h; outline: as §1
[8] = test system: Staphylococcus aureus; assay: Antibacterial activity against Staphylococcus aureus ATCC 9144 cultured in MHB medium assessed as no bacterial growth incubated at 37 degC for 24 hrs by microdilution susceptibility test; format: functional; settings: ATCC 9144, 24 h
Outline: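 Broth microdilution per CLSI M07-A9 with modifications. Inoculum about 2.5–3 x 10⁴ cells/mL in Mueller-Hinton broth, mixed 1:1 with test derivative. DMSO stocks diluted in double-distilled water, final DMSO <1%. Incubation 24 h at 37 °C (20 °C for C. glutamicum). Growth and sterility controls included; oxytetracycline reference.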

[9] = test system: Acinetobacter baumannii; assay: Antibacterial activity against multidrug-resistant Acinetobacter baumannii K47-42 producing oxcillinase-23 cultured in MHB medium assessed as reduction in bacterial growth incubated for 24 hrs by microdilution susceptibility test; format: functional; settings: K47-42, 24 h; outline: as §1
[10] = test system: Staphylococcus aureus; assay: Antibacterial activity against multidrug-resistant Staphylococcus aureus NCTC 10442 cultured in MHB medium assessed as reduction in bacterial growth incubated for 24 hrs by microdilution susceptibility test; format: functional; settings: NCTC 10442, 24 h; outline: as §1
[11] = test system: Staphylococcus aureus; assay: Antibacterial activity against multidrug-resistant Staphylococcus aureus IHT 99040 cultured in MHB medium assessed as reduction in bacterial growth incubated for 24 hrs by microdilution susceptibility test; format: functional; settings: IHT 99040, 24 h; outline: as §1
[12] = test system: Acinetobacter baumannii; assay: Antibacterial activity against multidrug-resistant Acinetobacter baumannii K63-58 producing oxcillinase-23 cultured in MHB medium assessed as reduction in bacterial growth incubated for 24 hrs by microdilution susceptibility test; format: functional; settings: K63-58, 24 h; outline: as §1
[13] = test system: Escherichia coli; assay: Antibacterial activity against multidrug-resistant Escherichia coli 50739822 producing New Delhi metallo-beta-lactamase-1 cultured in MHB medium assessed as reduction in bacterial growth incubated for 24 hrs by microdilution susceptibility test; format: functional; settings: Escherichia coli, 50739822, 24 h; outline: as §1
[14] = Drug metabolism in Sprague-Dawley rat liver microsomes assessed as CYP450-mediated 2-[[2-(aminomethyl)-3-[3,5-bis(trifluoromethyl)phenyl]-2-[[3,5-bis(trifluoromethyl)phenyl]methyl]propanoyl]amino]acetic acid formation incubated up to 3 hrs in presence of NADPH regenerating system by RP-HPLC-MS analysis; format: ADME
Outline: (§3)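 Substrate at 1 µL of 100 µM aqueous stock in 100 mM potassium phosphate, pH 7.4, with NADPH regenerating system. Pooled male Sprague–Dawley rat liver microsomes (20 mg/mL stock) added, then incubated at 37 °C. Sampled at 0–180 min and quenched with cold methanol containing propranolol internal standard. Analysed by RP-HPLC–HRMS in positive ESI mode. Metabolites confirmed by HCD MS2. Triplicate incubations.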

[15] = test system: Acinetobacter baumannii; assay: Antibacterial activity against multidrug-resistant Acinetobacter baumannii K55-13 producing oxcillinase-24 cultured in MHB medium assessed as reduction in bacterial growth incubated for 24 hrs by microdilution susceptibility test; format: functional; settings: K55-13, 24 h; outline: as §1
[16] = test system: Pseudomonas aeruginosa; assay: Antibacterial activity against multidrug-resistant Pseudomonas aeruginosa K44-24 producing imipenem-type carbapenemase-14 cultured in MHB medium assessed as reduction in bacterial growth incubated for 24 hrs by microdilution susceptibility test; format: functional; settings: K44-24, 24 h; outline: as §1
[17] = Drug metabolism in Sprague-Dawley rat liver microsomes assessed as CYP450-mediated 4-[2-(aminomethyl)-3-[3,5-bis(trifluoromethyl)phenyl]-2-(4,5-dihydrooxazol-3-ium-2-yl)propyl]-2,6-bis(trifluoromethyl)phenol formation incubated up to 3 hrs in presence of NADPH regenerating system by RP-HPLC-MS analysis; format: ADME; outline: as §3
[18] = test system: Klebsiella pneumoniae; assay: Antibacterial activity against multidrug-resistant Klebsiella pneumoniae 50531633 producing New Delhi metallo-beta-lactamase-1 and oxcillinase-181 cultured in MHB medium assessed as reduction in bacterial growth incubated for 24 hrs by microdilution susceptibility test; format: functional; settings: Klebsiella pneumoniae, 50531633, 24 h; outline: as §1
[19] = Drug metabolism in Sprague-Dawley rat liver microsomes assessed as CYP450-mediated 2-[[2-(aminomethyl)-3-(3,5-dibromophenyl)-2-[(3,5-dibromophenyl)methyl]propanoyl]amino]acetic acid formation incubated up to 3 hrs in presence of NADPH regenerating system by RP-HPLC-MS analysis; format: ADME; outline: as §3
[20] = Drug metabolism in Sprague-Dawley rat liver microsomes assessed as CYP450-mediated 4-[2-(aminomethyl)-3-(3,5-dibromophenyl)-2-(4,5-dihydrooxazol-3-ium-2-yl)propyl]-2,6-dibromo-phenol formation incubated up to 3 hrs in presence of NADPH regenerating system by RP-HPLC-MS analysis; format: ADME; outline: as §3
[21] = Drug metabolism in Sprague-Dawley rat liver microsomes assessed as CYP450-mediated N-(2-aminoethyl)-2-(aminomethyl)-2-[(3,5-dibromo-4-hydroxy-phenyl)methyl]-3-(3,5-dibromophenyl)propanamide formation incubated up to 3 hrs in presence of NADPH regenerating system by RP-HPLC-MS analysis; format: ADME; outline: as §3
[22] = Drug metabolism in Sprague-Dawley rat liver microsomes assessed as CYP450-mediated deaminated form of N-(2-aminoethyl)-2-(aminomethyl)-3-(4-fluoro-1-naphthyl)-2-[(4-fluoro-1-naphthyl)methyl]propanamide metabolite formation incubated up to 3 hrs in presence of NADPH regenerating system by RP-HPLC-MS analysis; format: ADME; outline: as §3

| SMILES | MIC [1] | EC50 [2] | EC50 [3] | MIC [4] | solubility [5] | MIC [6] | MIC [7] | MIC [8] | MIC [9] | MIC [10] | MIC [11] | MIC [12] | MIC [13] | MIC [15] | MIC [16] | MIC [18] | other results |
| --- | --- | --- | --- | --- | --- | --- | --- | --- | --- | --- | --- | --- | --- | --- | --- | --- | --- |
| NCCNC(=O)C(CN)(Cc1cc(C(F)(F)F)cc(C(F)(F)F)c1)Cc1cc(C(F)(F)F)cc(C(F)(F)F)c1 | 16 µg/mL (≈ 27.4 µM) | 11 µg/mL (≈ 18.9 µM) | 11 µg/mL (≈ 18.9 µM) | 32 µg/mL (≈ 54.8 µM) | Soluble | 4 µg/mL (≈ 6.86 µM) | 8 µg/mL (≈ 13.7 µM) | 4 µg/mL (≈ 6.86 µM) | 16 µg/mL (≈ 27.4 µM) | 16 µg/mL (≈ 27.4 µM) | 8 µg/mL (≈ 13.7 µM) | 8 µg/mL (≈ 13.7 µM) | 16 µg/mL (≈ 27.4 µM) | 16 µg/mL (≈ 27.4 µM) | > 32 µg/mL | 16 µg/mL (≈ 27.4 µM) | Drug metabolism [14]: Metabolite_Notdetected; Drug metabolism [17]: Metabolite_Notdetected |
| NCCNC(=O)C(CN)(Cc1cc(Br)cc(Br)c1)Cc1cc(Br)cc(Br)c1 | 16 µg/mL (≈ 25.5 µM) | 13 µg/mL (≈ 20.7 µM) | 17 µg/mL (≈ 27.1 µM) | 16 µg/mL (≈ 25.5 µM) | Soluble | 8 µg/mL (≈ 12.8 µM) | 8 µg/mL (≈ 12.8 µM) | 2 µg/mL (≈ 3.19 µM) | 16 µg/mL (≈ 25.5 µM) | 8 µg/mL (≈ 12.8 µM) | 16 µg/mL (≈ 25.5 µM) | 32 µg/mL (≈ 51 µM) | 8 µg/mL (≈ 12.8 µM) | 16 µg/mL (≈ 25.5 µM) | 32 µg/mL (≈ 51 µM) | 16 µg/mL (≈ 25.5 µM) | Drug metabolism [19]: Metabolite_Notdetected; Drug metabolism [20]: Metabolite_Notdetected; Drug metabolism [21]: Metabolite_Notdetected |
| NCCNC(=O)C(CN)(Cc1ccccc1C(F)(F)F)Cc1ccccc1C(F)(F)F | > 32 µg/mL | 45 µg/mL (≈ 101 µM) | 42 µg/mL (≈ 93.9 µM) | > 32 µg/mL | Soluble | 32 µg/mL (≈ 71.5 µM) | > 32 µg/mL | 32 µg/mL (≈ 71.5 µM) | > 32 µg/mL | > 32 µg/mL | 32 µg/mL (≈ 71.5 µM) | > 32 µg/mL | > 32 µg/mL | > 32 µg/mL | > 32 µg/mL | > 32 µg/mL | – |
| NCCNC(=O)C(CN)(Cc1ccc(F)c2ccccc12)Cc1ccc(F)c2ccccc12 | 16 µg/mL (≈ 35.8 µM) | 12 µg/mL (≈ 26.8 µM) | 4 µg/mL (≈ 8.94 µM) | 32 µg/mL (≈ 71.5 µM) | Soluble | 16 µg/mL (≈ 35.8 µM) | 8 µg/mL (≈ 17.9 µM) | 4 µg/mL (≈ 8.94 µM) | 16 µg/mL (≈ 35.8 µM) | 8 µg/mL (≈ 17.9 µM) | 16 µg/mL (≈ 35.8 µM) | 16 µg/mL (≈ 35.8 µM) | 16 µg/mL (≈ 35.8 µM) | 32 µg/mL (≈ 71.5 µM) | 32 µg/mL (≈ 71.5 µM) | 8 µg/mL (≈ 17.9 µM) | Drug metabolism [22]: Metabolite_Detected |
